# SENP8 block-1 = SENP8 (human) protease inhibition. 0.64% of 360,000 active. recombinant SENP8, Nedd8 substrate fluorescence. Q96LD8. inhibition, % at 20 µM; in the data active = inhibition mostly above about 40%, no sharp cut-off; inactive = mostly below about 27%
# Target sequence (Q96LD8 whole entry, looked up): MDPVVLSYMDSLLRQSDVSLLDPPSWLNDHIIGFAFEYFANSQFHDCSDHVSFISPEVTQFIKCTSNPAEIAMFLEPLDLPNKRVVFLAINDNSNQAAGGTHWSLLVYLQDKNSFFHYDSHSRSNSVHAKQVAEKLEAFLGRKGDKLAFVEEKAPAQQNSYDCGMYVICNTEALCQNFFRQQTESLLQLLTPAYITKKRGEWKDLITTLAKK
# SENP8 block-2 = blocks the human protease SENP8; Q96LD8; purified SENP8, Z-RLRGG-aminoluciferin cleavage, luminescence; inhibition, % at 10 µM; 1.2% of 330,000 active; in the data active = inhibition above about 50%
# SENP6 block = SENP6 protease inhibition. Q9GZR1. Recombinant SENP6 catalytic domain, aminoluciferin luminescence. inhibition, % at 10 µM. 1.8% of 330,000 active. AID 2599;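 active = inhibition above about 50% at the single tested dose, limit read from the data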;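 note: plate controls were DMSO wells with enzyme for no effect and DMSO wells lacking enzyme for full effect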
# SENP7 block = inhibitors of human SENP7 protease; 1.5% of 330,000 active; recombinant SENP7, Z-RLRGG-aminoluciferin luminescence, 40 min; inhibition, % at 5 µM;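 active = inhibition above about 50% at the single test dose, limit read from the data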;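 note: plate controls were DMSO with enzyme for no effect and no enzyme buffer wells for full effect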
# HSP90 refold inh = inhibitors of HSP90 luciferase refolding in rabbit reticulocyte lysate; luciferase refolding luminescence, 3 h; inhibition, % at 5.6 µM; 0.91% of 290,000 active; AID 1789;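 active = inhibition above the screen-wide mean plus 3 SD, computed separately per campaign, cut at about 16% in these data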;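 note: 0% = DMSO wells and 100% = 60 µM geldanamycin wells; inhibitors lower the luminescence because luciferase stays unfolded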
# SENP1 FRET inh = SENP1 (human) catalytic domain inhibition; AID 624204; Q9P0U3; 0.21% of 360,000 active; recombinant SENP1 catalytic domain, CyPet-SUMO1-YPet FRET cleavage; inhibition, % at 10 µM;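 active = inhibition at least 30% at 10 µM, raw YFP signal under a set limit, fluorescence ratio 0.5 to 1.5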;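 note: 0% = enzyme with DMSO and 100% = no enzyme wells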
# Target sequence (Q9P0U3 419-644 limits assumed): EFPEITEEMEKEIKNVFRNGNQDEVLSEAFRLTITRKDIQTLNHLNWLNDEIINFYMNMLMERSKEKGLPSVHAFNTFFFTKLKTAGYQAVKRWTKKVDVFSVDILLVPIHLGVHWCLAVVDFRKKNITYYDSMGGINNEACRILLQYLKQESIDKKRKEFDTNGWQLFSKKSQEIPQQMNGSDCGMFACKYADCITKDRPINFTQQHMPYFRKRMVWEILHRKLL
#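 Controls: no-enzyme wells low, DMSO-plus-enzyme wells high control. Test system: human recombinant His6-tagged SENP1 catalytic domain enzyme. Reagent: SFCypet-SUMO1-SFYpet FRET protein substrate, 25 nM final. Doses: one dose per compound, 10 µM, 0.5% DMSO. Detection: FRET, CFP and YFP emission. Timing: 50 min reaction at room temperature.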
# SENP8 conf = human SENP8 inhibition, confirmed. shares compounds with SENP7 block. Recombinant SENP8, Z-RLRGG-aminoluciferin luminescence, 60 min. inhibition, % at 12.5 µM. 40% of 6,200 active. AID 488912;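 active = mean inhibition across replicates above about 50%, limit read from the data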
# SENP6 confirm = human SENP6 inhibition, confirmed. 58% of 6,200 active. recombinant SENP6, Z-RLRGG-aminoluciferin luminescence. AID 488915. shares compounds with SENP7 block. inhibition, % at 12.5 µM
# SENP7 conf = confirmation of human SENP7 protease inhibitors. inhibition, % at 12.5 µM. recombinant SENP7, Z-RLRGG-aminoluciferin luminescence, 40 min. 69% of 6,200 active. AID 488917. shares compounds with SENP7 block
# Casp3 select = selectivity test for SENP inhibitors: human caspase-3 inhibition; shares compounds with SENP7 block; purified caspase-3, Z-DEVD-aminoluciferin luminescence, 60 min; inhibition, % at 12.5 µM; 60% of 6,200 active;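 active = mean inhibition above about 50%, limit read from the data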;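 note: plate controls were enzyme with DMSO for no effect and wells without caspase-3 for full effect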
# Target sequence (P42574 28-227 limits assumed): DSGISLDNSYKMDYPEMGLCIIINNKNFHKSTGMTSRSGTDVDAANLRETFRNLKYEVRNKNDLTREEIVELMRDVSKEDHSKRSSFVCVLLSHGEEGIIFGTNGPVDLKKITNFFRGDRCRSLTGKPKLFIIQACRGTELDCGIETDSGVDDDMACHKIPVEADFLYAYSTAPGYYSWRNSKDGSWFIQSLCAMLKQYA
# Luc interf = luminescence interference (SENP counter-screen) | AID 488919 | shares compounds with SENP7 block | inhibition, % at 12.5 µM | 39% of 6,200 active | Pre-incubated SENP8/Z-RLRGG-aminoluciferin, luciferase luminescence interference;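 active = mean inhibition above about 50% when retested at one dose, limit read from the data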;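 note: plate controls were DMSO wells with completed reaction for no effect and substrate without enzyme for full effect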
# * = called active by the depositor; . = no result shown. This is a sample that favours compounds with a hit; in the whole collection about 2.9% have one here.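 Rule for the calls, unless noted: active = mean inhibition above about 50% in the one-dose retest (limit read from the data); inactive = the rest.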
SMILES,SENP8 block-1,SENP8 block-2,SENP6 block,SENP7 block,HSP90 refold inh,SENP1 FRET inh,SENP8 conf,SENP6 confirm,SENP7 conf,Casp3 select,Luc interf
COc1cccc(/C=N/NC(=O)CNC(=O)C(c2ccccc2)c2ccccc2)c1O,-266.8,42.9,51.6*,3.9,1.9,-18.7,38.3,43.9,62.6*,58.8*,-3.1
CCN(C(=O)COC(=O)C(C)(C)Oc1ccc(Cl)cc1)c1c(N)n(Cc2ccccc2)c(=O)[nH]c1=O,11.7,.,.,.,.,0.6,.,.,.,.,.
C(=C\c1ccccc1)/C=N/N1CCN(c2ccccn2)CC1,18.2,40.2,74.1*,56.4*,-1.6,1.5,38.8,52.1*,32.0,62.1*,28.6
COc1ccc(C2/C(=C(/O)c3ccc(Br)cc3)C(=O)C(=O)N2C)cc1OC (centres undefined),12.2,-4.8,6.5,58.0*,0.0,2.2,4.5,5.3,0.4,-0.2,1.3
COc1ccc(C)cc1S(=O)(=O)N1CCN(C(=O)c2ncoc2-c2ccccc2F)CC1,0.1,-1.7,-20.8,-4.5,-1.9,2.1,.,.,.,.,.
O=C(NCc1ccccc1F)c1ccc2c(c1)OCO2,4.1,-11.1,-4.1,-5.6,5.9,1.3,.,.,.,.,.
Cc1noc(C)c1NC(=O)N(C)C[C@H]1Oc2ccc(NC(=O)Nc3ccc(C(F)(F)F)cc3)cc2C(=O)N([C@H](C)CO)C[C@@H]1C,3.2,-0.1,6.2,-3.1,.,-1.1,.,.,.,.,.
C=CCOC(=O)c1sc(NC(=O)c2ccco2)nc1C,-43.0,15.1,49.3,55.8*,1.6,-0.5,11.8,15.7,17.8,31.4,5.0
O=C(COC(=O)c1ccc([N+](=O)[O-])s1)Nc1ccccc1,33.3,53.1*,64.3*,36.0,-3.5,2.2,81.5*,88.3*,50.0,20.3,-5.6
O=C(/C=C/c1ccc(O)cc1)c1ccccc1,-42.6,94.6*,1.4,93.4*,1.8,24.3,14.7,99.3*,102.7*,91.6*,98.5*
COc1ccc(C(=O)CCc2ccccc2)c(O)c1,1.3,5.2,17.9,5.0,.,2.5,.,.,.,.,.
Cc1nn2cc(-c3ccc(Cl)cc3)cnc2c1Cl,14.9,-9.5,-27.1,75.9*,-4.1,0.7,10.2,8.2,19.3,35.8,7.1
O=c1[nH][nH]c(-c2ccccc2)c1-c1ccccc1,-91.5,.,.,.,.,-0.5,.,.,.,.,.
O=C(Nc1ccc2ccccc2n1)c1ccccc1,19.0,87.0*,87.6*,93.3*,11.5,0.3,84.7*,84.9*,97.8*,89.3*,89.0*
Cn1ncc2c1NC(c1ccc(F)cc1)SCC2=O (centres undefined),3.4,.,.,.,.,2.0,.,.,.,.,.
C=CCn1c2ccccc2c(=O)c2cc(C#Cc3ccccn3)ccc21,-498.3,55.6*,72.1*,43.3,.,-29.8,61.3*,66.5*,81.7*,40.5,31.7
Nc1ccc(N=Nc2ccc(O)cc2)c(N)n1,-22.0,.,.,.,.,5.1,.,.,.,.,.
CC1CCN(c2cc(N(C)CCO)c([N+](=O)[O-])c3nonc23)CC1,27.8,4.0,2.2,90.2*,1.5,6.3,9.2,6.7,-1.6,-4.7,-7.1
O=C(Nc1ccccc1)N1CC=C(c2ccc(F)cc2)CC1,-20.9,0.3,51.5*,34.6,-5.0,-1.7,24.7,18.4,58.8*,30.1,42.3
COc1ccc(NC(=O)C(NS(=O)(=O)c2ccc3c(c2)CCCN3C(C)=O)C(C)C)c(OC)c1 (centres undefined),29.2,1.3,-4.4,101.6*,1.2,0.5,-25.0,-10.5,0.7,-2.5,-5.2
O=C1NC(Cc2ccccc2)c2nc3ccccc3c(=O)n2-c2cc(Cl)ccc21 (centres undefined),.,7.7,-15.5,6.0,.,.,.,.,.,.,.
Cn1c(/C=N/Nc2nc3ccccc3[nH]2)nc2ccccc21,16.4,60.2*,83.1*,74.3*,8.6,-0.2,61.9*,58.9*,82.2*,52.3*,14.6
COc1ccc(OC)c(/C=C/c2ccc3cccc(O)c3n2)c1,-306.7,-16.0,-7.6,-14.9,6.6,-85.5,.,.,.,.,.
Cc1cc(NC(=O)c2ccc([N+](=O)[O-])cc2)n(CCC#N)n1,17.2,2.5,0.8,0.9,-1.4,0.0,.,.,.,.,.
CC(C)C(=O)Nc1ccc2nn(-c3ccccc3)nc2c1,-459.3,0.7,15.3,50.6*,6.8,2.8,42.1,39.6,71.3*,32.4,6.7
SMILES,SENP8 block-1,SENP8 block-2,SENP6 block,SENP7 block,HSP90 refold inh,SENP1 FRET inh,SENP8 conf,SENP6 confirm,SENP7 conf,Casp3 select,Luc interf
C[C@H]1CN([C@@H](C)CO)C(=O)CCCn2cc(nn2)CO[C@@H]1CN(C)S(C)(=O)=O,19.6,.,.,.,.,0.2,.,.,.,.,.
COC(=O)c1c(C)[nH]c(C(=O)COC(=O)Cn2cc(C(F)(F)F)ccc2=O)c1C,-1.1,-9.7,-9.4,1.3,.,1.1,.,.,.,.,.
Oc1cccc2ccc(/C=C/c3ccccc3Br)nc12,-45.5,81.6*,90.5*,69.9*,-1.1,2.1,72.0*,86.7*,91.4*,78.3*,65.5*
CSc1ccc(/C=C/c2ccc3cccc(O)c3n2)cc1,-282.4,42.3,66.3*,35.9,9.4,-30.5,64.6*,90.2*,99.8*,90.8*,53.3*
COc1cc(OC)cc(-c2nnc(NC(=O)CCS(=O)(=O)c3ccc(C)cc3)o2)c1,-34.1,6.4,-0.8,9.0,.,-11.7,.,.,.,.,.
COc1cccc(N2CCN(C(=O)c3cccc(S(=O)(=O)N4CCCC4)c3)CC2)c1,8.9,.,.,.,.,-7.3,.,.,.,.,.
Cc1ccccc1/C(N)=N/OC(=O)/C=C/c1ccccc1,13.6,36.7,67.4*,60.0*,-1.4,2.0,50.6*,52.5*,82.9*,71.3*,64.2*
O=c1cc(N2CCCCCC2)[nH]c(=O)n1-c1ccc(Cl)cc1,14.8,3.1,-5.8,1.8,7.1,0.2,.,.,.,.,.
N=c1oc2ccccc2cc1C(=O)Nc1ccccc1,17.5,89.0*,86.3*,92.6*,6.8,-3.4,-5.4,55.6*,78.5*,46.7,5.6
Cc1cc2ncn(S(=O)(=O)c3ccc(S(=O)(=O)N4CCCCCC4)cc3)c2cc1C,5.3,-7.9,-0.2,67.5*,-2.4,1.1,-5.4,-0.8,4.5,2.9,-2.7

# Screening results from PubChem.
